Compound activity: PubChem BioAssay, Johns Hopkins Ion Channel Center
A selection: hits, their analogues and other compounds. The true share with any hit is near 3.7%.
KCNK9 inh = blocks the human KCNK9 two-pore domain potassium channel; HEK293 KCNK9, FluxOR thallium flux fluorescence; stronger effect = lower value; B-score at 10 µM; 310,000 compounds, 1.2% hits;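 active means ratio B-score over 3 SD below the library mean, with starting fluorescence within 5 SD of its mean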;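 further: negative B-score means less thallium flux so channel inhibition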
Kir21 inh = inhibitors of mouse Kir2.1 inward-rectifier potassium channel; P35561; HEK293-Kir2.1, FluxOR thallium flux fluorescence; stronger effect = lower value; B-score at 10 µM; 310,000 compounds, 0.85% hits;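 active means fluorescence ratio B-score at or below minus 3 SD of library scores, with starting-brightness B-score within 2 SD, cut at about -4.2 in these data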;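 further: channel flux triggered by added potassium and thallium sulfate stimulus; B-score of peak minus minimum fluorescence over baseline after thallium stimulus; more negative B-score means stronger Kir2.1 block with less thallium influx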
KCNK3 inh = human KCNK3 channel inhibition, primary screen | O14649 | 340,000 compounds, 0.84% hits | CHO-KCNK3 thallium flux, FluxOR fluorescence; stronger effect = lower value | B-score at 10 µM;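 active means B-score under library mean minus 4 SD, starting fluorescence ratio at most library mean plus 5 SD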;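 further: more negative B-score means stronger inhibition of thallium flux through KCNK3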
Target sequence (O14649 whole entry, looked up): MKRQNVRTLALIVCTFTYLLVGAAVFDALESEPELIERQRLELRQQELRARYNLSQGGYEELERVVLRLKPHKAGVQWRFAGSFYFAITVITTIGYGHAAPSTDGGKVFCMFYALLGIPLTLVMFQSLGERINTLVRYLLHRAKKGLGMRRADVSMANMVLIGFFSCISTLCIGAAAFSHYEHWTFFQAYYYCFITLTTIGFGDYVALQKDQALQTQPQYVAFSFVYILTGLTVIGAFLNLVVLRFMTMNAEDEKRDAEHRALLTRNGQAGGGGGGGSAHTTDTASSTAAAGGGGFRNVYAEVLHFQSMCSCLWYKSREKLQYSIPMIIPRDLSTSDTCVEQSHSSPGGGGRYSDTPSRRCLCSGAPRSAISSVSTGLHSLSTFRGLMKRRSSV
KCNQ1 act = human KCNQ1 channel potentiation or activation | P51787 | CHO-K1 KCNQ1, thallium flux FluxOR fluorescence; stronger effect = higher value | B-score at 10 µM | 310,000 compounds, 0.35% hits;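 active means fluorescence ratio B-score, a plate-corrected score, at least three library SD, with initial intensity B-score within 5 SD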
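Test system: CHO-K1 cells stably expressing KCNQ1 / Medium: assay buffer / Also added: depolarizing K+/Tl+ stimulus, K2SO4 and Tl2SO4 each 12.5 mM in 5x stock / Incubation: 90 min dye loading and 20 min compound exposure, both at room temperature / Signal: thallium influx via FluxOR fluorescence, kinetic imaging / Evaluation: B score of baseline-normalized fluorescence ratio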
hERG protect = compounds protecting human hERG from proarrhythmic drug block | CHO-hERG, FluxOR thallium flux, dofetilide IC70 present | activation (rescue from dofetilide block), less the hit threshold, % at 10 µM | 310,000 compounds, 0.51% hits;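 active means activation above the mean of controls blocked by dofetilide plus 5 SD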;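 further: thallium influx through hERG after potassium depolarization seen as dye fluorescence rise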
KCNQ1 block = inhibitors of human KCNQ1 potassium channel; CHO-K1 KCNQ1, FluxOR thallium flux fluorescence; stronger effect = higher value; AID 2642; P51787; B-score at 10 µM; 310,000 compounds, 1.3% hits;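 active means compounds whose thallium flux B-score, printed positive for inhibition, exceeds three library SD while starting fluorescence stays within three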;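 further: channel opened by potassium depolarization with thallium stimulus after 20 min compound exposure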
Of the large screens only hits and unclear results are named; the others gave an inactive call.

CN1C(=O)/C(=C\c2cc(N=Nc3ccccc3)ccc2O)SC1=S	KCNQ1 block 7
CCOC(=O)c1ccc(-c2csc(NC(=O)CN3CCC(C)CC3)n2)cc1	none
CC(=O)c1cccc(NC(=O)C(C)OC(=O)Cc2c[nH]c3ccccc23)c1 (centres undefined)	none
CCOC(=O)c1c(NC(=O)CSc2nnnn2C)sc(C)c1-c1ccc(C)cc1	KCNK9 inh -6.63
O=C(Nc1cccc([N+](=O)[O-])c1)Nc1cccc([N+](=O)[O-])c1	KCNQ1 block 8
O=S(=O)(c1ccc(SCc2cccc(Cl)c2)nc1)N1CCCC1	KCNK3 inh -9.52 (no result: KCNK9 inh, Kir21 inh, KCNQ1 act, hERG protect, KCNQ1 block)
COc1ccccc1C(=O)OCc1nc(N)nc(Nc2ccccc2C)n1	Kir21 inh -5.2
CCOc1ccccc1C1c2cc3c(cc2OC(C)(N2CCCC2)C1C)OCO3 (centres undefined)	none
O=C(Nc1ccc(OC(F)(F)F)cc1)Nc1cccc([N+](=O)[O-])c1	KCNQ1 block 7
CN(c1ccccc1)c1nc(N)c([N+](=O)[O-])c(Nc2ccccc2F)n1	KCNK9 inh -6.89
CN(C)c1ccc(N=Nc2ccccc2C(=O)OCC(=O)Nc2ccccc2C(F)(F)F)cc1	KCNQ1 block 6
O=C(O)CC(NC(=O)c1cccc([N+](=O)[O-])c1)c1ccc2c(c1)OCO2 (centres undefined)	none
CCCCCCOc1ccc(/C(C)=N/NC2=NCCN2)cc1	KCNQ1 block 13
COc1ccccc1N1CCN(C2CCCN(C(=O)c3ccsc3)C2)CC1 (centres undefined)	none
CC(C)c1ccc2c(c1)CCC1C(C)(CN)CCCC21C (centres undefined)	Kir21 inh -6.1, KCNQ1 block 9
COc1cc(C)ccc1OCCOc1c(Cl)cc(Cl)cc1Cl	none
Cc1ccc(NC(=O)N2CCCCCC2)cc1C	none
O=C(CCc1ccc(O)c(O)c1)N/N=C/c1ccc2c(c1)OCO2	KCNQ1 block 6
Cc1[nH]n(-c2ccc([N+](=O)[O-])cc2)c(=O)c1C=NCC1CCCO1 (centres undefined)	none
O=S(=O)(NCCCc1ccccc1)c1ccccc1	none
Cc1cccc(C)c1OCc1cc(C(=O)N(Cc2nccn2C)C(C)C)no1	none
COc1ccc(-c2oc(NC(=O)CSc3ncn[nH]3)c(C#N)c2-c2ccc(OC)cc2)cc1	KCNK3 inh -13
O=C(CSc1nc2ccccc2c(=O)n1CC1CCCO1)Nc1ccccc1 (centres undefined)	none
COc1ccccc1N1CCN(C(=O)c2sc3ncnc(N4CCN(c5ccccn5)CC4)c3c2C)CC1	none
CCc1ccc(/C=C2\Oc3c(ccc(O)c3CN3CCN(C)CC3)C2=O)cc1	KCNQ1 block 8
COc1ccc(N(CC(=O)N2CCN(c3ccccc3)CC2)S(=O)(=O)c2ccc(C)cc2)cc1	none
CCOC(=O)CN1C(c2ccccc2O)Nc2ccc(Br)cc2C1c1ccccc1 (centres undefined)	KCNK9 inh -7.38
Cc1ccc(CN2CCC(c3nc4ccc(Cl)cc4[nH]3)CC2)cc1	Kir21 inh -10
CN1CCCN(S(=O)(=O)c2ccc(Cl)c(Cl)c2)CC1	none
Cc1cccc(NC(=O)CSCc2c(C)noc2C)c1C	none
CC[n+]1c(/C=C2/C=C(C)CC(C)(C)C2)sc2ccc(OC)cc21	KCNQ1 block 10
Cc1nc(NC(=O)CN2CCC(O)(c3ccc(F)cc3)CC2)sc1C	none
O=Cc1[nH]c2ccccc2c1N(C(=O)CCl)c1ccc([N+](=O)[O-])cc1	Kir21 inh -5.55, KCNQ1 block 9
CCOC(=O)c1[nH]c2ccccc2c1NC(=O)Nc1ccc(OC)cc1	none
O=C(N/N=C/c1ccc(-c2ccccc2)o1)c1ccccc1O	KCNQ1 act 8
Nc1ccc(C(=O)NN2C(=O)[C@H](Cl)C2c2ccc(Cl)cc2)cc1 (some centres undefined)	none (no result: KCNK9 inh, Kir21 inh, KCNQ1 act, hERG protect, KCNQ1 block)
O=C(Cc1cccs1)NCc1ccc(Cl)cc1	none
CCN1C(=O)[C@H]2[C@@H](c3ccc(-c4ccc(F)cc4)c(OC)c3)N[C@@](CC(C)C)(C(=O)OC)[C@H]2C1=O	KCNK9 inh -12 (no result: KCNK3 inh)
CC(C)N1CCN(c2ccc(S(=O)(=O)N3CCOCC3)cn2)CC1	none
CC(N=C1NS(=O)(=O)c2ccccc21)C(=O)OCC(=O)N(C)C1CCS(=O)(=O)C1 (centres undefined)	none (no result: KCNK9 inh, Kir21 inh, KCNQ1 act, hERG protect, KCNQ1 block)
O=C1CCC(C(=O)OC(C(=O)Nc2ccc([N+](=O)[O-])cc2Br)c2ccccc2)=NN1 (centres undefined)	none (no result: KCNK9 inh, Kir21 inh, KCNQ1 act, hERG protect, KCNQ1 block)
CC(=Nc1ccccc1)c1sc2ccccc2c1O	none
CC(=O)Nc1ccc(NC(=O)CSCc2ccccc2Cl)cc1	none
O=C(N/N=C/c1c(O)n(-c2ccc(Cl)cn2)c(=O)c2ccccc12)c1ccncc1	KCNK9 inh -6.9, KCNQ1 block 11
COC(=O)COc1ccc(S(=O)(=O)Nc2ccc3c(c2)OCO3)cc1	none
CC(=O)Nc1ccc2nc(-c3cccn3C)[nH]c2c1	none
C/C(=N\Nc1nc(C)c(C)s1)c1ccc([N+](=O)[O-])cc1	KCNQ1 act 19, hERG protect 30.4
CCc1cc(CC)c(/C=N/NC(N)=O)c(CC)c1	Kir21 inh -7.3
Cc1ccc(C(=O)Nc2nc(-c3ccccn3)cs2)o1	none
COc1ccc(CNC(=O)C(=O)NCC2OCCN2S(=O)(=O)c2ccc(F)cc2)cc1 (centres undefined)	none
Cc1cc(C)cc(NC(=O)CN2C(=O)COc3ccc(S(=O)(=O)N4CCCC4)cc32)c1	none
O=C(Nc1ccccc1N1CCN(C(=O)c2ccc(Cl)cc2)CC1)c1ccc([N+](=O)[O-])o1	KCNK3 inh -11
O=C(CNCC1CCCCC1)Nc1ccc(OC(F)(F)F)cc1	KCNQ1 act 20
COc1ccc(NC(=O)CN(c2ccccc2F)S(=O)(=O)c2ccc(C)cc2)c(OC)c1	none
Cc1ccc(CNCCCSc2nc(C)cc(C)n2)cc1	Kir21 inh -4.9
COC(=O)c1cccc(-c2ccc(/C=N/N3C(=O)C4C5C=CC(C6CC56)C4C3=O)o2)c1 (centres undefined)	KCNQ1 block 7
S=c1[nH]nc(-c2cccs2)n1/N=C/c1c(Cl)cccc1Cl	KCNQ1 act 37, hERG protect 32.2
O=C(c1cnn2c(C(F)F)cc(-c3ccccc3)nc12)N1CCOCC1	none
OC[C@@H](O)C1OC2NC(=S)OC2C1O (some centres undefined)	hERG protect 7.7
CCCc1cc(=O)[nH]c(SCC(=O)Nc2cc(S(=O)(=O)N3CCCCC3)ccc2Cl)n1	none (no result: KCNK9 inh, Kir21 inh, KCNQ1 act, hERG protect, KCNQ1 block)
Cn1nnnc1SCCNCc1ccccc1OCc1ccc(Cl)cc1	Kir21 inh -4.29
CN(C)CCNC(=O)c1cc2sc3ccccc3c2s1	Kir21 inh -4.2
S=C(NCCC(c1ccccc1)c1ccccc1)Nc1ccc(Cl)cc1	KCNQ1 block 9
CC(=O)NCCC(=O)Nc1ccc(C)c(F)c1	hERG protect 5.4
COc1ccc(C(C)=O)cc1CSc1nnc(Nc2ccccc2C)s1	Kir21 inh -4.3
CC(c1nnnn1C1CCCCC1)N(Cc1ccccc1)Cc1cccnc1 (centres undefined)	none
CCOc1ccc(NC(=O)c2ccc(N)cc2)cc1	KCNQ1 act 11
O=C(NN=Cc1c(O)ccc2ccccc12)c1ccc2c(c1)OCO2	none (no result: KCNK9 inh, Kir21 inh, KCNQ1 act, hERG protect, KCNQ1 block)
